Assay outcomes as filed in PubChem BioAssay.
Most compounds without a hit are left out; they make up all but 1.9% or so of the library.
SR-BI DiI-HDL act: activators of SR-BI mediated DiI-HDL uptake, primary screen, ldlA[mSR-BI] CHO cells, DiI fluorescence. 3 h; 100 = double the neutral-control signal. activation, % at 12.5 µM. 0.096% of 320,000 active;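 active means mean replicate activation of at least 60% and every replicate at or above 60%; inconclusive means mean or all-replicate condition met, but not both; inactive means mean below 60% and not all replicates reaching 60%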
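Material: SR-BI-overexpressing, LDLR-lacking CHO cells; schedule: compound exposure 3 h, 37 °C; reagent: DiI-labelled HDL at 10 µg/mL final; technique: bottom-read fluorescence, 550/595 nm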
UBC13 polyUb: UBC13 polyubiquitin chain formation inhibitors, primary screen, biochemical, TR-FRET, uHTS | Ubiquitin-conjugating enzyme E2 N (Homo sapiens), P61088 | inhibition, % at 20 µM | 0.47% of 330,000 active | AID 485273, 2010; in the data active means inhibition above about 45%, passing the limit was not always enough; inconclusive means no clear call, values can overlap the other calls
Neddyl block: inhibitors of cullin neddylation, primary screen, biochemical, TR-FRET, uHTS, NAE and Ubc12. inhibition, % at 25 µM. 0.58% of 360,000 active. AID 651699, 2012; in the data active means inhibition above about 36%
Target sequence (P61081 whole entry, looked up): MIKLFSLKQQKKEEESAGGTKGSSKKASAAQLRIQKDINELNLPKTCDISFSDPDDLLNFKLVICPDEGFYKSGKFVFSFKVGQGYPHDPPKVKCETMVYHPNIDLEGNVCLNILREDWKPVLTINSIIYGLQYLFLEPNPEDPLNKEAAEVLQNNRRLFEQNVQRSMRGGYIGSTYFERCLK
Target sequence (Q13564 whole entry, looked up): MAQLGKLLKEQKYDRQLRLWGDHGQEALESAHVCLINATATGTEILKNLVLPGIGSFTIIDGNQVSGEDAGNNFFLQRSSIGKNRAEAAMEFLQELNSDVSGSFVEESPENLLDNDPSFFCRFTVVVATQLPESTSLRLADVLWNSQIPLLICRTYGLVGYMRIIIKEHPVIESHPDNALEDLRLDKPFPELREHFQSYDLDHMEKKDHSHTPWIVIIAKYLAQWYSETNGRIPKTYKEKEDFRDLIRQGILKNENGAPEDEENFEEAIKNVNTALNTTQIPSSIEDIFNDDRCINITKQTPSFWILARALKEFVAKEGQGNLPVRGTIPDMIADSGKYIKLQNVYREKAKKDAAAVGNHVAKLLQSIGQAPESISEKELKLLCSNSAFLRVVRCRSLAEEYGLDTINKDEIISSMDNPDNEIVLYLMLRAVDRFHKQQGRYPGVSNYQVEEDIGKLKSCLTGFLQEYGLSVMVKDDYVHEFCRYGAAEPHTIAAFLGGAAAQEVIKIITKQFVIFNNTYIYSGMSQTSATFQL
SR-BI HDL uptake: inhibitors of SR-BI mediated HDL lipid uptake, primary screen, ldlA[mSR-BI] cells, fluorescence, single point | inhibition, % at 12.5 µM | ldlA[mSR-BI] CHO cells, DiI-HDL uptake fluorescence, 3 h | Scavenger receptor class B member 1 (Mus musculus), Q61009 | 0.96% of 320,000 active;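 active means mean replicate inhibition of at least 70% and a set share of replicates each scoring 70 or more; inconclusive means meets just one of the two criteria; inactive means fails both criteria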
Neddyl inh conf: blockade of NEDD8 conjugation to cullin – biochemical, TR-FRET, single concentration, confirmation; shares compounds with Neddyl block; TR-FRET cullin neddylation biochemical assay; calls only at 25 µM; 13% of 1,800 active; in the data active means inhibition above about 40%;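 further: neddylation substrate is the cullin 1 ring ligase complex with SKP2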
A number is an active result; - = inactive; ? = inconclusive; . = no result given; + = active, no number.

SMILES	SR-BI DiI-HDL act	UBC13 polyUb	Neddyl block	SR-BI HDL uptake	Neddyl inh conf
O=C(NC1CCCCC1)N(CCN1CCCC1)Cc1cc2cc3c(cc2[nH]c1=O)OCCO3	-	-	-	-	.
CCOc1ccc2[nH]c(=O)c(CN(Cc3ccco3)C(CC)c3nnnn3Cc3ccccc3)cc2c1 (stereo not given)	-	-	40.9	-	-
COc1ccc(-c2csc(NC(=O)CCn3cnc4ccccc4c3=O)n2)cc1OC	-	-	-	75	.
O=C(Nc1ccc(Cl)c(Cl)c1)N1CCSCC1	319.7	-	-	-	.
O=S(=O)(c1cccc2nsnc12)N1CCNCC1	.	-	-	.	.
Cc1cccc(NS(=O)(=O)c2ccc(C(C)(C)C)cc2)n1	-	-	-	-	.
O=C(N/N=C/c1cc(Br)cc(Br)c1O)c1cccc(S(=O)(=O)N2CCOCC2)c1	.	-	-	.	.
CCc1ccccc1N(C)S(=O)(=O)c1ccc(-c2cc(C)no2)s1	-	-	-	-	.
CC(=O)Oc1ccc(Cn2c(C)c(C(=O)NCc3ccc4c(c3)OCCO4)sc2=O)cc1	.	.	-	.	.
CC(C)CNc1ncnc2[nH]ncc12	-	.	-	-	.
CCOC(=O)c1sc(NN=C(C(=O)OC)C(=O)OC)c(C(=O)OCC)c1C	-	-	-	74.2	.
CC(C)[C@H](NC(=O)c1ccccc1)C(=O)OCC(=O)/C=C1/N(C)c2ccccc2C1(C)C	-	-	-	-	.
CN(CC(=O)Nc1ccccc1Cl)C(=O)COC(=O)c1ccc(-c2ccc(O)cc2)cc1	-	-	31	-	.
COc1ccc2[nH]c(C(=O)O)c(NS(=O)(=O)c3ccc(OC)c(OC)c3)c2c1	-	-	44.4	-	+
C[C@@H](NCCCn1ccc(NC(=O)OCc2ccccc2)nc1=O)c1cccc2ccccc12	-	.	-	-	.
CSCc1ccc(C(=O)OCC(=O)NC2CCCC2)o1	.	.	-	.	.
Cc1[nH]c2ccccc2c1/C=N/NC(=O)c1cccc(Br)c1	-	-	-	-	.
COCCCNC(=S)N(CCCO)Cc1cc2cc3c(cc2[nH]c1=O)OCO3	-	-	42.7	-	-
COc1ccc(NC(=O)[C@@H]2CCCN2S(=O)(=O)c2ccccc2F)cc1S(=O)(=O)N1CCCCC1	-	-	-	-	.
COc1ccccc1Nc1nc(NCCO)c2ccccc2n1	.	-	.	.	.
COc1ccc(C(=O)Nc2sc3c(c2C(=O)O)CC(C)(C)OC3)cc1	-	-	43	-	+
CCc1ccccc1NC(=O)CNC(=O)c1cc(C2CC2)nc2c1cnn2C(C)C	-	-	59.9	-	.
CCCOc1ccc2oc(=O)c3c(c2c1)CCCN3C(=O)CN1CCN(C(=O)c2ccco2)CC1	.	-	.	.	.
O=C(NC1CCCCC1)N(CCO)Cc1cc2cc3c(cc2[nH]c1=O)OCCO3	-	-	44.3	-	-
O=S(=O)(Nc1nc2ccccc2nc1Cl)c1cccc(C(F)(F)F)c1	.	-	-	.	.
SMILES	SR-BI DiI-HDL act	UBC13 polyUb	Neddyl block	SR-BI HDL uptake	Neddyl inh conf
CCOc1ccc(NC(=O)CN(C)C(=O)CCNC(=O)c2ccc(Br)cc2)cc1OCC	-	-	-	-	.
COc1ccc(C(CC(=O)N2CCCCC2)c2c(OC)cc(OC)c3ccc(=O)oc23)cc1 (stereo not given)	-	-	46.6	-	+
CC(C(=O)Nc1nc(-c2ccc(F)c(F)c2)cs1)N1C(=O)C2CC=CCC2C1=O (stereo not given)	-	-	-	-	.
CCOc1ccc2oc(C(=O)NCC3CCCO3)c(C)c2c1 (stereo not given)	-	-	46	-	+
COc1ccc2nc3c(nc2c1)CCCC3	-	-	46	-	+
Cc1ccc(-c2ccc(C(=O)Nc3ccccc3)o2)c2ccccc12	-	-	40	-	-
O=C(N/N=C/C=C/c1ccco1)c1cnccn1	-	-	-	-	.
Cn1ncc(Cl)c1C(=O)NCC1CCCO1 (stereo not given)	-	-	-	-	.
CC(=O)N1CCN(c2ccc(NC(=O)c3ccc(OCc4ccccc4)cc3)cc2)CC1	-	-	44	-	-
CSc1ccccc1NC(=O)Nc1cccc2ccccc12	.	-	-	-	.
Cc1cccc(NS(=O)(=O)c2ccc(C3CCCCC3)cc2)n1	-	-	38.3	-	-
Oc1ccc(C[C@@H]2CNCCN2CCc2cc(C(F)(F)F)cc(C(F)(F)F)c2)cc1	-	-	-	-	.
CCOc1ccc(-c2cc(C(=O)N/N=C(\C)c3cccnc3)c3ccccc3n2)c(OCC)c1	-	-	52.2	-	-
O=C(NN1C(=O)c2ccccc2NC1c1ccccn1)c1ccccc1 (stereo not given)	-	-	39.3	-	.
O=C(Nc1ccccc1)Nc1nnc(/C=C/c2ccccc2Cl)s1	-	-	45.4	-	-
COc1ccc(C2CC(c3ccccc3)=NN2C(=O)COC(=O)/C=C/c2ccc(O)c(OC)c2)cc1 (stereo not given)	-	-	44	-	-
CCNC(=O)C1(C)CCCN(Cc2csc(-c3ccccc3)n2)C1 (stereo not given)	.	.	-	.	.
COCCCNc1nc(-c2ccncc2)nc2ccccc12	-	-	-	75	.
COc1ccc(C(=O)Nc2cccc(S(=O)(=O)NC3=NCCC3)c2)cc1OC	-	-	-	-	.
CCCCN(CC)CCCNC(=O)c1cc2c(-c3ccc(OC)c(OC)c3)nn(C)c2s1	-	-	53.2	-	-
Cc1c(Cl)cccc1N1C(=O)CC(N(O)c2ccccc2)C1=O (stereo not given)	218	-	-	-	.
CC1CCCCC1NC(=O)c1c(O)nc2ccccn2c1=O (stereo not given)	-	-	40	-	-
CC(=O)c1sc(-c2ccc(F)cc2)cc1NS(=O)(=O)c1ccccc1	.	-	41	.	-
CC(C)c1ccc(NC(=O)C2=CC=CN3CCS(=O)(=O)N=C23)cc1	-	-	-	-	.
Cc1ccc(C2NC(=O)c3c(sc4c3CCN(C)C4)N2)s1 (stereo not given)	-	-	.	-	.
SMILES	SR-BI DiI-HDL act	UBC13 polyUb	Neddyl block	SR-BI HDL uptake	Neddyl inh conf
COc1ccccc1CCC(=O)Nc1ccc(S(=O)(=O)Nc2ncccn2)cc1	.	.	-	.	.
S=c1[nH]nc(-c2ccco2)n1/N=C/C=C/c1ccco1	-	-	-	-	.
Cc1c2ccccc2nc2ccccc12	-	-	50.4	-	-
S=c1[nH]nc(-c2cc(-c3ccccc3)n[nH]2)n1/N=C/c1c(Cl)cccc1Cl	.	-	48.8	.	-
O=c1cc(CCl)[nH]c2nc3ccccc3n12	-	-	42.0	-	-
O=C1NC[C@@H](CCCCN2C[C@H](Cc3ccccc3)N(CCC3CCCCC3)C(=O)C2=O)N(CC2CCCCC2)C1=O	.	.	-	.	.
COc1ccc2nc3c(c(-c4ccccc4)c2c1)CCC3	-	-	-	-	.
